Screens: PubChem, several laboratories
FAS TE block – FAS thioesterase domain inhibitors, primary screen, biochemical, fluorescence intensity, uHTS; Fatty acid synthase (Homo sapiens), P49327; recombinant FAS-TE, OMFH fluorogenic substrate, fluorescence endpoint; inhibition, % at 15 µM; 360,000 compounds, 0.67% hits; AID 602261, 2012;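 active = compounds whose normalised, plate-corrected inhibition of enzyme fluorescence in the single-dose primary screen is 50% or more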;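 also: 0% = DMSO with enzyme and 100% = substrate without enzyme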
ADAM10 inh – human ADAM10 inhibitors, primary screen, biochemical, QFRET, HTS; recombinant ADAM10, EDANS/DABCYL FRET peptide cleavage, 3 h; inhibition, % at 7 µM; Disintegrin and metalloproteinase domain-containing protein 10 (Homo sapiens), O14672; 370,000 compounds, 0.62% hits; AID 720582, 2013;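 active = inhibition above a per-campaign cutoff equal to the mean of compounds falling between control-based bounds plus 3 SD, cut at about 20% in these data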;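 also: 0% = DMSO wells while the 100% control is not disclosed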
ADAM17 inh – ADAM17 inhibitors, primary screen, biochemical, QFRET | Disintegrin and metalloproteinase domain-containing protein 17 (Homo sapiens), P78536 | recombinant ADAM17, EDANS/DABCYL FRET peptide cleavage | inhibition, % at 6.95 µM | 370,000 compounds, 0.83% hits | AID 720648, 2013;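 active = inhibition above the mean of compounds lying between control limits plus 3 SD, set per campaign, cut at about 8.5% in these data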;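 also: 0% = DMSO-only wells as the low control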
SENP1 inh – human SENP1 catalytic domain inhibitors, primary screen, biochemical, FRET, uHTS; recombinant SENP1 catalytic domain, CyPet-SUMO1-YPet FRET cleavage; inhibition, % at 10 µM; 360,000 compounds, 0.21% hits; AID 624204, 2012;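 active = inhibition at least 30% at 10 µM, raw YFP signal under a set limit, fluorescence ratio 0.5 to 1.5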;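 also: 0% = enzyme with DMSO and 100% = no enzyme wells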
Target sequence (Q9P0U3 419-644 limits assumed): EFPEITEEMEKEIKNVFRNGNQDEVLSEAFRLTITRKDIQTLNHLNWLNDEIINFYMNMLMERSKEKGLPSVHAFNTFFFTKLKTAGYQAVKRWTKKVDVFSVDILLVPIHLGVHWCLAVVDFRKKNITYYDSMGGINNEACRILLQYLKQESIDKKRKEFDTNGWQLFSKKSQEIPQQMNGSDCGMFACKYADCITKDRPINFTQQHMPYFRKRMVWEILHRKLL
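Test system: recombinant human SENP1 catalytic domain, His6-tagged / Medium: pH 8 Tris buffer with EDTA, NaCl, BME, BSA, NP40, catalase / Also added: SUMO1 FRET substrate flanked by Cypet and Ypet, 25 nM / Times: 50 min reaction at room temperature / Signal: FRET, CFP and YFP emission / Control set: no-enzyme low control and enzyme-plus-DMSO high control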
ADAM10 confirm – human ADAM10 inhibitors, confirmation, biochemical, QFRET, triplicate; shares compounds with ADAM10 inh; ADAM10 QFRET peptide cleavage, EDANS fluorescence; inhibition, % at 6.95 µM; 2,100 compounds, 1% hits;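 active = inhibition above about 20% chosen separately for each screening run, limit read from the data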;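 also: 0% = DMSO wells and 100% = marimastat wells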
ADAM17 counter – ADAM17 inhibitors, counter-screen for ADAM10 exosite inhibitor project, biochemical, QFRET, high throughput; inhibition, % at 6.95 µM; 2,100 compounds, 0.5% hits; ADAM17 QFRET peptide cleavage, EDANS fluorescence; shares compounds with ADAM10 inh;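 active = mean triplicate inhibition above the solvent-only control wells' mean plus 3 SD, cut at about 12% in these data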;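 also: 0% = DMSO wells and 100% = marimastat wells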
ADAM10 ctr – ADAM10 inhibitors, counter-screen for ADAM17 exosite inhibitor project, biochemical, FRET, human ADAM10; shares compounds with ADAM17 inh; recombinant ADAM10, EDANS/DABCYL FRET peptide cleavage, 3 h; inhibition, % at 6.95 µM; 2,900 compounds, 47% hits;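 active = mean inhibition over the triplicate runs exceeds the activity threshold set in the earlier primary screen, cut at about 20% in these data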;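 also: 0% = DMSO wells and 100% = marimastat wells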
ADAM17 confirm – ADAM17 inhibitors, hit retest, confirmation, biochemical, QFRET peptide cleavage | shares compounds with ADAM17 inh | recombinant ADAM17, EDANS/DABCYL QFRET peptide cleavage | inhibition, % at 6.95 µM | 2,900 compounds, 65% hits;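 active = mean inhibition across replicates above the hit cutoff set in the primary screen, cut at about 8.5% in these data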;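 also: 0% = DMSO wells and 100% = marimastat wells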
Numbers without * were called inactive; . = not tested or not shown. Rows were chosen to be rich in hits. Some 1.9% of all compounds tested hit in one or more screens of this group.

SMILES | FAS TE block | ADAM10 inh | ADAM17 inh | SENP1 inh | ADAM10 confirm | ADAM17 counter | ADAM10 ctr | ADAM17 confirm
Cc1cc(C(O)c2ncc(-c3ccc(Oc4ccccc4)cc3)[nH]2)ccc1F (configuration not stated) | 19 | 21* | 13* | -1 | 10 | 3 | 37* | 16*
Cc1cccc(C)c1OCC(=O)N(Cc1ccc(Cl)cc1)C1CCS(=O)(=O)C1 (configuration not stated) | 10 | 20* | 9.2* | -1 | -2 | 0 | -3 | 2
Cc1ccc(F)cc1C(=O)N(Cc1ccccn1)CC1CCCO1 (configuration not stated) | . | -5 | -2 | . | . | . | . | .
O=C(c1ccc(F)cc1F)N(Cc1ccccn1)CC1CCCO1 (configuration not stated) | . | 3 | 3 | . | . | . | . | .
Oc1ccc(C[C@H]2CN([C@@H](Cc3ccc(O)cc3)CN3CCC[C@@H]3CN3C(=S)NC[C@@H]3Cc3ccccc3)C(=S)N2CCc2ccccc2)cc1 | -55 | 8 | 3 | 1 | . | . | . | .
O=C(Cc1n[nH]c(=O)[nH]c1=O)N/N=C/c1ccccc1 | -9 | -3 | -2 | -1 | . | . | . | .
C[C@@H]1[C@@H](O)C[C@@]2(CC(=O)c3ccccc3O2)O[C@H]1c1ccccc1 | . | -1 | -2 | . | . | . | . | .
COc1ccc(/C=N/NC(=O)Cc2csc(Nc3cccc(C(F)(F)F)c3)n2)cc1C | 23 | 28* | 13* | -1 | 6 | 2 | 33* | 20*
COc1cc(NC(=O)CN2C(=O)C(c3ccccc3)=NC23CCCCCC3)cc(OC)c1 | 13 | 30* | 8.7* | 3 | 2 | 1 | 6 | 5
COc1cc(Sc2ccc(C)cc2)c(OC)cc1N | -5 | 30* | -1 | -2 | 2 | 1 | . | .
CCc1ccc(NC(=O)C2=CC(c3cccs3)=NS(=O)(=O)N2C)cc1 | 26 | 29* | 18* | 1 | 5 | 1 | 23* | 13*
CCOC(=O)[C@@H]1[C@H]2COc3ccc(Br)cc3[C@@H]2N2C(=O)N(c3ccc(Br)cc3)C(=O)[C@@]12C | 37 | 8 | 0 | 1 | . | . | . | .
COc1ccc(CN(C(=O)c2nsc(Cl)c2Cl)C(C(=O)NC2CCCCC2)c2ccc(OC)cc2)cc1 (configuration not stated) | 31 | 28* | 8.8* | 1 | 7 | 2 | 8 | 9.6*
O=C(Nc1ccccc1)OCCOc1ccc(Cl)cc1Cl | 32 | 32* | 12* | 0 | 5 | 2 | 28* | 15*
Cc1ccsc1C=Nn1c(-c2n[nH]c3c2CCC3)n[nH]c1=S | . | -3 | -1 | . | . | . | . | .
COc1ccc2c3c([nH]c2c1)[C@]1(CCNC=O)Nc2ccccc2C1=NCC3 | . | -21 | -7 | . | . | . | . | .
O=C(Nc1cccc(Cl)c1)OCCOCCOC(=O)Nc1cccc(Cl)c1 | 32 | 21* | 9.8* | 0 | 4 | 2 | 20 | 13*
O=C(C1=C[C@H](c2csc3ccccc23)C[C@H](OCc2ccc(CO)cc2)O1)N1CCOCC1 | -4 | 89* | -1 | -1 | 1 | 0 | . | .
COc1ccccc1NC(=S)OC1CCC12CCC(c1ccccc1)CC2 (configuration not stated) | . | 6 | 3 | . | . | . | . | .
Cc1c(Cl)c([N+](=O)[O-])nn1CCCC(=O)Nc1c(Cl)cccc1Cl | 11 | -1 | -6 | 2 | . | . | . | .
